Screening data from PubChem BioAssay.
An excerpt weighted towards active compounds, which were near 2.3% of everything screened.
Yeast superoxide: caloric restriction mimetics inhibiting age-related superoxide in yeast. S. cerevisiae aged cells, superoxide DHE fluorescence; stronger effect = lower value. superoxide response (% of plate mean), % at 10 µM. 330,000 tested, 0.18% active;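 active = superoxide response under a set limit, about three screen SD below normal, cut at about 65% in these data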;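 also: yeast aged for seven days with compound at 30 °C before DHE staining; 100% = average MFI of all compound-treated wells on the plate with controls excluded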
TRPC4 inh: inhibitors of mouse TRPC4 channel; B-score at 10 µM; 300,000 tested, 0.39% active; AID 2247; HEK293 TRPC4beta/mu-opioid, DAMGO-evoked Fluo4 calcium flux; stronger effect = lower value; Q9QUQ5;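 active = B-score over 3 SD under the library average, no early fluorescence shift, positive overall ratio signal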
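Signal: kinetic Fluo4 fluorescence imaging of calcium influx. Material: stable TRPC4beta/mu-opioid receptor HEK293 cells. Probe or stimulus: DAMGO in two steps, submaximal then maximal.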
TRPC4 act: opens the mouse TRPC4 cation channel. HEK293 TRPC4beta/mu-opioid, Fluo4 calcium fluorescence; stronger effect = higher value. B-score at 10 µM. 310,000 tested, 0.49% active. AID 2237;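 active = B-score above 5 SD of library B-scores, and initial fluorescence ratio not above library mean plus 5 SD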;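 also: positive B-score marks a calcium rise read as TRPC4 activation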
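Test system: HEK293 cells stably co-expressing mouse TRPC4beta and mu-opioid receptor | Schedule: Fluo4 dye loading 45 min at room temperature, 110 s recording | Measured by: Kinetic Fluo4 calcium fluorescence, 5 s baseline at 1 Hz | Evaluation: B score of integrated ratio | Controls: Buffer (low) and maximal DAMGO (high)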
TRPC6 inh: mouse TRPC6 channel inhibition | HEK293-TRPC6, membrane potential dye, ACh-evoked depolarization; stronger effect = lower value | B-score at 10 µM | 310,000 tested, 1.1% active | AID 2553;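 active = B-score under library mean minus 3 SD, initial fluorescence not abnormally high, positive integrated signal ratio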;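 also: B-score derived from integrated fluorescence ratio over the kinetic read; more negative B-score means stronger inhibition of depolarization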
TRPC4 potent: allosterically enhances the mouse TRPC4 cation channel; Q9QUQ5; HEK293 TRPC4beta/mu-opioid, DAMGO EC20, Fluo-4 Ca2+ flux; stronger effect = higher value; B-score at 10 µM; 310,000 tested, 0.42% active; AID 2227;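 active = B-score of calcium response area above 5 SD of library B-scores, with initial fluorescence ratio within 5 SD of library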;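 also: B-score of integrated fluorescence ratio over time as area under calcium response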
TRPC6 act: activates the mouse TRPC6 cation channel | Q61143 | HEK293-TRPC6 membrane potential dye fluorescence; stronger effect = higher value | B-score at 10 µM | 310,000 tested, 0.13% active | AID 2550;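 active = B-score of the integrated fluorescence ratio above library mean plus 3 SD, and starting fluorescence ratio within library mean plus 5 SD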;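 also: higher score means more depolarization so channel activation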
Numbers without * were called inactive; i = inactive; / = no result given; ! = a repeat was not active.

SMILES	Yeast superoxide	TRPC4 inh	TRPC4 act	TRPC6 inh	TRPC4 potent	TRPC6 act
COc1ccccc1C(=O)NNC(=S)NC(=O)c1cc(OC)c(OC)c(OC)c1	218	i	62*	i	i	i
COc1ccc2cc(C3CC(c4ccco4)=NN3S(=O)(=O)c3ccccc3)c(Cl)nc2c1 (centres undefined)	54*	i	i	i	i	i
COc1cccc(CN2CCCC(C(=O)c3ccc4c(c3)OCO4)C2)c1OC (centres undefined)	121	i	i	i	i	i
Cc1ccc(C)c(S(=O)(=O)/N=C2\C=C(NS(=O)(=O)c3ccccc3)C(=O)c3ccccc32)c1	101	-7*	i	i	i	i
COc1cc(CN2CCCC(CO)(Cc3ccccc3C)C2)cc2c1OCO2 (centres undefined)	85	-6*	i	i	i	i
Cc1ncsc1CCOC(=O)c1cccc([N+](=O)[O-])c1	88	-6*!	i	i	i	i
CC1CCCC(C)N1C(=O)CSc1nc2ccccc2c(=O)[nH]1 (centres undefined)	91	i	i	i	i	i
COC(=O)C(Cc1cccc(C)n1)(c1ccccc1)c1ccccc1	97	-7*	i	i	i	i
O=C(CSc1nc(=O)n2cc(Cl)ccc2n1)Nc1ccc2c(c1)OCO2	98	i	i	i	i	i
CCOC(=O)c1cnc2c(C)cccc2c1NCc1ccco1	104	i	i	i	i	i
O=C(Nc1ccc(F)cc1)c1ccc(S(=O)(=O)N2CCOCC2)o1	90	i	i	i	i	i
CC1Cc2ccccc2N1C(=O)CSc1nc2c(c(=O)n(C)c(=O)n2C)n1Cc1ccccc1 (centres undefined)	108	-7*	245*	i	13*	i
CSc1nc2ccccc2cc1/C=C(\C#N)c1ccc(Cl)c(Cl)c1	105	i	i	i	i	i
COC(=O)CC(NC(=S)NC(=O)c1ccccc1)c1ccc(Br)cc1 (centres undefined)	108	i	i	i	72*	i
CCN(CC)C(CNC(=O)CSc1nnnn1-c1ccc(C)c(C)c1)c1ccco1 (centres undefined)	64*	/	/	/	/	/
Cc1cc(Nc2ccc(C)c(C)c2)c2ccccc2n1	98	-6*	i	i	i	i
CC1(c2ccccc2)CC(C)(C)N(C(N)=O)c2ccccc21 (centres undefined)	102	i	i	i	i	i
COc1ccc(C(=O)Nc2ccc(CN3CCS(=O)(=O)CC3)cc2)cc1	108	i	i	i	i	i
CN(CC/C=C1/c2ccccc2CSc2ccccc21)CCCO	100	i	i	i	i	i
CN(C)c1ccc(NC(=O)C2C3C=CC(C3)C2C(=O)O)cc1 (centres undefined)	103	i	i	i	21*	i
CS(=O)(=O)N(Cc1ccccc1)c1ccc(C(=O)NCC2CCCO2)cc1 (centres undefined)	88	i	i	i	i	i
N#Cc1nc(Nc2cc(F)cc(F)c2)c2ncn(CC(F)F)c2n1	81	/	/	/	/	/
C/C(=N\OCc1cccc(C(=O)O)c1)c1ccc(Cl)cc1	119	i	i	i	i	i
CCC(C)(C)n1nnnc1C(c1ccc(O)c(OC)c1)N1CCN(c2nc3ccccc3s2)CC1 (centres undefined)	103	i	58*	i	i	i
Cc1c(N(C)S(=O)(=O)c2cc(C(=O)Nc3ccccn3)ccc2Cl)c(=O)n(-c2ccccc2)n1C	70	-5*	i	i	i	i
CCCCN(CCCNC(=O)c1ccc(CS(=O)(=O)c2ccc(OC)cc2)o1)Cc1ccccc1	102	-6*	i	i	i	i
Cc1cc(Cl)c2oc(C(=O)N(C)Cc3nccn3C)c(C)c2c1	/	-7*	i	i	i	i
COc1ccc(NC(=O)CCN2CCN(C/C=C/c3ccccc3)CC2)cc1	104	i	i	i	i	i
